Screens deposited in PubChem BioAssay by several laboratories.
Only some compounds are listed: those with a hit (about 1.8% of all), similar ones and a draw of the others.
Runt-SMMHC FRET: blocks binding of human RUNX1 Runt domain to CBFb-SMMHC; 220,000 tested, 0.74% active; inhibition, % at 20 µM; Q01196+Q13951; Cerulean-Runt/Venus-CBFb-SMMHC FRET ratio 530/480, 1 h;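 active means mean inhibition across duplicate retests at 20 µM reaching about 50%, limit read from the data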;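 further: 0% = DMSO wells and 100% = wells with excess untagged CBFb-SMMHC; inhibitors lower the FRET ratio by blocking Runt binding to CBFb-SMMHC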
Runt-CBFb FRET: inhibitors of human RUNX1 Runt domain binding to CBFb; Q01196+Q13951; inhibition, % at 20 µM; Cerulean-Runt/Venus-CBFb FRET ratio 530/480, 1 h; 220,000 tested, 0.46% active;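 active means inhibition over about 50% at 20 µM in the single-dose screen, limit read from the data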;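 further: 0% = DMSO wells and 100% = excess unlabeled CBFb competitor control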
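test system = Cerulean-tagged RUNX1 Runt domain (FRET donor) fusion protein | reagent = Venus-CBFb binding partner, 100 nM | incubation = protein complex preformed 1 h, compound exposure 1 h, room temperature, dark | detection = FRET fluorescence | read-out basis = loss of energy transfer signal | controls = 5 µM unlabeled CBFb as full-inhibition high control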
RanGTP-Imp inh: inhibitors of RanGTP-importin-beta interaction, primary screen, biochemical, FRET, CFP-Ran, YFP-importin-beta, homogeneous; cell-free CFP-Ran/YFP-importin-beta FRET ratio; inhibition, % (no concentration beside the values); 300,000 tested, 1.1% active; AID 2216;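 active means more than half of the replicate wells show a fall in the fluorescence ratio signal beyond about 16%, limit read from the data, passing the limit was not always enough; inconclusive means exactly half of the replicate wells pass the set limit; inactive means fewer than half of replicates pass the limit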;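 further: 0% = DMSO wells and 100% = Ran loaded with GDP instead of GTP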
Hck-Nef inh: inhibitors of human Hck kinase activated by Nef; P08631; Recombinant Hck-YEEI plus Nef, Z-Lyte FRET kinase assay; inhibition, % at 20 µM; 220,000 tested, 0.68% active;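 active means Hck-Nef kinase inhibition above about 50%, limit read from the data; inactive means inhibition below that limit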;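 further: 0% = DMSO with Hck plus Nef and 100% = Hck alone without Nef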
Target sequence (P08631 whole entry, looked up): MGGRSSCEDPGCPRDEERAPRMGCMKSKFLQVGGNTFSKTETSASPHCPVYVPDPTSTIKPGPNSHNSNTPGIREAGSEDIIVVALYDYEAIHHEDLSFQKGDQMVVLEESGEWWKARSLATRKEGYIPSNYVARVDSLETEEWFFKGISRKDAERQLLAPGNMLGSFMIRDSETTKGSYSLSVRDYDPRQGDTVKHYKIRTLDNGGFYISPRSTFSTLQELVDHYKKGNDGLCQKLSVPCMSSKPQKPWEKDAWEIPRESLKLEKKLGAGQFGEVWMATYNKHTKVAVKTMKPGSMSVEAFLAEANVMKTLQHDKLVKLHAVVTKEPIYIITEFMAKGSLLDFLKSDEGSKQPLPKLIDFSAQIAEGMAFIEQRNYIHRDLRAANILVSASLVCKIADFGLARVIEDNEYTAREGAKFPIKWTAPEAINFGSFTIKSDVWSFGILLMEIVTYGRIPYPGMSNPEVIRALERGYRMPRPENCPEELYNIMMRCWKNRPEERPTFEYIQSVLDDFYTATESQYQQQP
* hit, by the source's call; ? = inconclusive; . = no result shown.

SMILES	Runt-SMMHC FRET	Runt-CBFb FRET	RanGTP-Imp inh	Hck-Nef inh
CCOC(=O)CN(Cc1ccccc1)C(=O)OC(C)(C)C	.	.	3.1	.
CCOc1ccc(S(=O)(=O)N2CCN(C)CC2)c(C)c1C	-1.4	-1.7	0.0	4.3
Cc1ccc2nc3c(cc(C(=O)NC4CCCC4)c(=N)n3CCCn3ccnc3)c(=O)n2c1	.	.	156.2*	109.8*
Cc1ccc(C)c(OCC(O)CNC2CCCC2)c1 (configuration not stated)	.	.	-2.2	.
COC(=O)c1n[nH]c2ccccc12	6.7	-0.3	24.2*	-0.1
Nc1ccc2c(C(F)(F)F)cc(=O)oc2c1	61.3*	18.1	57.2*	-0.4
CN(C)Cc1c(O)ccc2c(-c3ccccc3)cc(=O)oc12	-48.9	-16.7	4.2	6.0
COc1cc(/C=C2/SC(=O)NC2=O)ccc1Oc1ccc([N+](=O)[O-])cc1[N+](=O)[O-]	-4.2	-0.7	-6.1	51.5*
CN1CCN(Cc2c(O)ccc3c(=O)c(Oc4ccccc4Cl)c(C(F)(F)F)oc23)CC1	-6.1	-4.0	22.2*	7.4
CC1(C)CC(=O)C2=C(C1)N(c1cccc(O)c1)C1=C(C2)C(=O)CC(C)(C)C1	57.4*	34.0	73.7*	11.2
CCOc1cc(C(=O)OC(C)C(=O)Nc2ccc(NC(C)=O)cc2)ccc1OCC(=O)N1CCCCC1 (configuration not stated)	.	.	-1.5	.
COc1cc(-c2onc3ccc(Br)cc23)cc(OC)c1OC	110.6*	67.2*	10.0	21.6
CC1(C)Cc2c(C#N)c(NC3CCCCC3)nc(-c3ccco3)c2CO1	9.3	7.6	10.5	35.2
COc1ccc(-n2c(=S)[nH]c3sc4c(c3c2=O)CCN(C)C4)cc1	38.8	13.7	22.6*	3.2
CC1(C(=O)NNC(=O)c2ccc(=O)oc2)CC1Br (configuration not stated)	84.0*	31.0	17.0	-1.5
COC(=O)c1ccccc1S(=O)(=O)N1CCC(C(=O)OCC(=O)c2ccccc2OC)CC1	.	.	-3.1	.
N#Cc1cc2c(=O)n3ccccc3nc2n(CCCN2CCOCC2)c1=O	62.5*	77.0*	94.7*	149.2*
CN1CCN(CCCNC(=O)Cn2ncc3c4ccccc4n(C)c3c2=O)CC1	2.3	-0.3	?	6.9
CC1=CC2=NC(=O)/C(=C\c3cn(C)c4ccccc34)C(=N)N2O1	87.0*	3.4	50.4*	-18.5
CC(C)c1ccc(NC(=O)CCc2ccccc2)cc1	.	.	1.6	.
COc1cccc(CNCc2cccnc2)c1OCc1ccccc1	0.3	0.2	?	18.2
Cc1cc(C)c2c(n1)nn1c(NCCOCCO)cc(C)nc21	71.5*	28.3	38.1*	50.8*
COc1ccc(CNC(=O)CSc2nc3cccnc3s2)cc1	-0.9	-0.4	2.6	14.8
Cc1cc(C)c[n+](C(C)C(=O)c2ccc(Cl)cc2)c1 (configuration not stated)	.	.	2.2	.
Cc1ccc(CNC(=O)C2CCCN2C(=O)Nc2ccc(F)cc2)cc1 (configuration not stated)	.	.	3.8	.
SMILES	Runt-SMMHC FRET	Runt-CBFb FRET	RanGTP-Imp inh	Hck-Nef inh
COC(=O)c1ccc2nc(Nc3nc4c(F)cc(F)cc4s3)sc2c1	68.9	42.3	71.5*	21.5
CC(C)Cn1nc(NC(=O)C(C)(C)C)c2cc3ccccc3nc21	23.6	11.4	-1.3	16.8
O=c1cc(N2CCc3ccccc3C2)[nH]c(=O)n1Cc1ccc(F)cc1	16.1	1.7	80.1*	-0.5
CCOc1ccc(C2C(C#N)=C(N)Oc3cc(O)ccc32)cc1OCC (configuration not stated)	.	.	50.7*	.
COc1cc2c(=O)n(CCC(=O)NCC3CCCO3)c(=O)n(CC(=O)Nc3ccc(C)cc3C)c2cc1OC (configuration not stated)	.	.	-0.7	.
CC(C)(C)n1nc2c(c1NC(=O)c1cccc(Cl)c1)CS(=O)(=O)C2	.	.	3.0	.
NS(=O)(=O)c1ccc(CCNc2ccccc2[N+](=O)[O-])cc1	.	.	-3.6	.
CCCN(CCC)c1ccc(/C=C/c2ccc3cc(OCC)ccc3n2)cc1	81.6	-20.0	21.4*	-66.9
CCCNc1cc(=S)nc(N)[nH]1	22.1	36.0	36.5*	-28.6
CC(=O)Nc1ccc(S(=O)(=O)N(C)CC(=O)OC(C)C(=O)N(C)Cc2ccccc2)cc1 (configuration not stated)	.	.	-0.3	.
CCOc1ccc(NC(c2ccccc2)P(=O)(OC)OC)cc1 (configuration not stated)	.	.	2.8	.
COC(=O)c1ccc(NC(=O)N(c2ccccc2)c2ccccc2)cc1	.	.	5.5	.
CCCCOc1ccccc1C1C(C(=O)OC)=CN(CC)C=C1C(=O)OC	-20.7	10.5	107.5*	61.9*
